Here are results for 25 compounds from ChEMBL document CHEMBL4266004, “Series of Alkynyl-Substituted Thienopyrimidines as Inhibitors of Protozoan Parasite Proliferation” (ACS Med Chem Lett, 2018).

SMILES strings stand for the structures. pEC50: −log10 of the molar value. Where only a bound is given, the exact number is not on record here.

Data set [1] is described as follows: Cytotoxicity against human HepG2 cells. Type of data set: cell-based. The settings on record: read-out: TC50 (the source's name).
Data set [2] has as its system Trypanosoma brucei brucei. In words: Antitrypanosomal activity against Trypanosoma brucei brucei 427 at 5 uM after 48 hrs by presto blue dye based fluorescence assay relative to control. Type of data set: functional. In outline:
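Single-concentration screen of bloodstream T. brucei cultures at 5 μM, 5 × 10^4 cells/mL; percent proliferation inhibition recorded.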

The test system of data set [3] is Trypanosoma cruzi. The experiment in a line: Antitrypanosomal activity against Trypanosoma cruzi Tulahuen intracellular amastigote harboring beta-galactosidase infected in mouse NIH/3T3 cells after 96 hrs by CPRG reagent based assay. Type of data set: functional, organism-based. The conditions noted are these: NIH3T3, 96 h.
A short description of data set [4]: Cytotoxicity against mouse NIH/3T3 cells. The settings on record: read-out: TC50 (the source's name). Type of data set: cell-based, NIH3T3.
The nature of data set [5]: Selectivity index, ratio of TC50 for mouse NIH/3T3 cells to EC50 for Trypanosoma cruzi Tulahuen intracellular amastigote harboring beta-galactosidase. Type of data set: toxicity, cell-based. The conditions noted are these: read-out: Selectivity Index. In outline:
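NIH 3T3 cells, the host line for intracellular T. cruzi amastigote culture, tested for toxicity. Selectivity = NIH3T3 TC50 / T. cruzi EC50.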

Data set [6] has as its system Leishmania major. The experiment in a line: Antileishmanial activity against Leishmania major intracellular amastigotes harboring luciferase infected in mouse RAW264.7 cells after 96 hrs by luminescence assay. Type of data set: functional, organism-based. The settings on record: RAW264.7, 96 h. In outline:
(§1)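 L. major amastigotes screened in duplicate or quadruplicate. Selectivity derived as HepG2 TC50 / L. major EC50.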

A short description of data set [7]: Selectivity index, ratio of TC50 for human HepG2 cells to EC50 for Leishmania major intracellular amastigotes harboring luciferase infected in mouse RAW264.7 cells. Type of data set: toxicity, cell-based. The settings on record: read-out: Selectivity Index. In outline: as §1
Data set [8] relates to Plasmodium falciparum. The experiment in a line: Antimalarial activity against Plasmodium falciparum D6 trophozoites after 72 hrs by SYBR Green I dye-based fluorescence assay. The conditions noted are these: D6, 72 h. Type of data set: functional, organism-based. The method, boiled down:
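P. falciparum D6 strain; compounds run in duplicate or quadruplicate; EC50 determined from dose-response.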

A short description of data set [9]: Selectivity index, ratio of TC50 for human HepG2 cells to EC50 for Plasmodium falciparum D6 trophozoites. Type of data set: toxicity. The conditions noted are these: read-out: Selectivity Index. The method, boiled down:
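P. falciparum D6 screened in duplicate or quadruplicate. Selectivity = HepG2 TC50 / P. falciparum EC50.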

With `Fc1cccc(COc2ccc(Nc3ncnc4cc(C#CCN5CCSCC5)sc34)cc2Cl)c1`, the CC50 in data set [1] is above 28 µM; in [4], above 50 µM. In addition, the Activity in data set [2] is recorded as 12%. In addition, the negative logarithm of the EC50 (pEC50) in data set [3] is 5.30; in data set [6] it was 5.23; in data set [8] it was below 4.82. For the same compound, the selectivity ratio in [5] was above 10; in data set [7] it was above 4.8.
Take `CC(C)(C)CC#Cc1cc2c(Nc3ccc(OCc4cccc(F)c4)c(Cl)c3)ncnc2s1`: the CC50 was above 32 µM in [1] and above 50 µM in data set [4]. The Activity in data set [2] was 1%. Also, the values for the pEC50 in data set [3], in [6] and in data set [8] were 4.52, below 4.82 and 5.24, respectively. In addition, the selectivity ratio was above 1.7 in [5] and above 5.6 in data set [9].
On to `C[C@@H]1[C@H](O)[C@@H](C)/C=C/C=C/C=C/C=C/C=C/C=C/C=C/[C@H](O[C@@H]2O[C@H](C)[C@@H](O)[C@H](N)[C@@H]2O)C[C@@H]2O[C@](O)(C[C@@H](O)C[C@@H](O)[C@H](O)CC[C@@H](O)C[C@@H](O)CC(=O)O[C@H]1C)C[C@H](O)[C@H]2C(=O)O` [AMPHOTERICIN B], for which, in data set [6], the negative logarithm of the EC50 (pEC50) was 7.46.
As for `Fc1cccc(COc2ccc(Nc3ncnc4cc(C#Cc5cn6ccnc6cn5)sc34)cc2Cl)c1`, the CC50 was above 28 µM in data set [1] and above 50 µM in data set [4]. For the same compound, the Activity in data set [2] was found to be 33%. Also, the pEC50 in data set [3] was below 4.30; in data set [6], below 4.82; in [8] it was 5.24. Further, the selectivity ratio in data set [9] was above 4.9.
For `CN(CC#Cc1cc2ncnc(Nc3ccc(OCc4cccc(F)c4)c(Cl)c3)c2s1)Cc1ccccc1`, the CC50 in data set [1] was above 27 µM; in [4], above 50 µM. Further, the Activity in [2] is reported as 18%. Also, the results for the negative logarithm of the EC50 (pEC50) in [3], in data set [6] and in data set [8] were below 4.30, below 4.82 and below 4.82, respectively.
Turning to `Fc1cccc(COc2ccc(Nc3ncnc4ccc(C#CCN5CCSCC5)cc34)cc2Cl)c1`, the figures for the CC50 in data set [1] and in data set [4] were above 29 µM and above 50 µM, respectively. For the same compound, the Activity in data set [2] is 19%. The values for the negative-log EC50 (pEC50) in [3], in [6] and in data set [8] were 5.60, 5.27 and 5.96, respectively. For the same compound, the selectivity ratio was above 20 in data set [5], above 5.4 in [7] and above 26 in data set [9].
In the case of `CN(CC#Cc1cc2c(Nc3ccc(OCc4cccc(F)c4)c(Cl)c3)ncnc2s1)Cc1ccccc1`, the results for the CC50 in data set [1] and in data set [4] were 21.6 µM and 2.5 µM, respectively. This compound displayed an Activity in data set [2] of 0%. Moreover, the negative-log EC50 (pEC50) in data set [3] is 5.72; in data set [6], 4.96; in data set [8], 5.32. Also, the selectivity ratio came out at 1.3 in data set [5], 2 in data set [7] and 4.6 in data set [9].
Turning to `COCC#Cc1cc2c(Nc3ccc(OCc4cccc(F)c4)c(Cl)c3)ncnc2s1`, the CC50 was found to be 9.5 µM in data set [1] and 1.7 µM in data set [4]. Further, the Activity in data set [2] is given as 18%. In addition, the results for the negative logarithm of the EC50 (pEC50) in data set [3], in [6] and in [8] were 5.82, 5.14 and 5.52, respectively. The selectivity ratio stood at 1.1 in data set [5], 1.3 in data set [7] and 3.2 in data set [9].
For `Fc1cccc(COc2ccc(Nc3ncnc4sc(C#CCN5CCOCC5)cc34)cc2Cl)c1`, the CC50 in data set [1] is above 29 µM. Besides, the Activity in data set [2] is listed as 48%. Moreover, the pEC50 in data set [6] was 5.19; in data set [8], 5.52. Besides, the selectivity ratio in data set [7] was above 4.5; in [9] it was above 9.7.
`CCOC(=O)CN(C)CC#Cc1cc2ncnc(Nc3ccc(OCc4cccc(F)c4)c(Cl)c3)c2s1`: the CC50 was 27 µM in data set [1] and 52 µM in [4]. In data set [2], this compound yielded an Activity of 27%. The negative logarithm of the EC50 (pEC50) was 5.02 in data set [3], 5.34 in data set [6] and 5.42 in data set [8]. In addition, the selectivity ratio in data set [5] worked out at 5.4; in data set [7], 5.9; in data set [9], 7.1.
As for `CCOC(=O)CN(C)CC#Cc1cc2c(Nc3ccc(OCc4cccc(F)c4)c(Cl)c3)ncnc2s1`, the CC50 is above 28 µM in data set [1] and above 50 µM in [4]. The same compound came in with an Activity in [2] of 53%. Besides, the figures for the pEC50 in [3], in data set [6] and in data set [8] were below 4.30, 5.05 and below 4.82, respectively. Also, the selectivity ratio in data set [7] was above 3.1.
Turning to `CC(C)(C)OC(=O)N1CCN(CC#Cc2cc3ncnc(Nc4ccc(OCc5cccc(F)c5)c(Cl)c4)c3s2)CC1`, the CC50 was above 24 µM in data set [1] and 47 µM in data set [4]. Further, the Activity in [2] worked out at 15%. Besides, the figures for the pEC50 in data set [3], in [6] and in data set [8] were 4.89, 5.16 and 5.82, respectively. Further, the selectivity ratio in data set [5] was 3.6; in data set [7] it was above 3.5; in data set [9], above 19.
In turn, `O=C(Cn1ccnc1[N+](=O)[O-])NCc1ccccc1` [BENZNIDAZOLE] had a negative-log EC50 (pEC50) in data set [3] of 6.10.
Consider `Fc1cccc(COc2ccc(Nc3ncnc4cc(C#CCN5CCNCC5)sc34)cc2Cl)c1`, for which the CC50 in data set [1] is above 29 µM; in data set [4], above 50 µM. Besides, in data set [2], the Activity turned out to be 16%. For the same compound, the negative logarithm of the EC50 (pEC50) in data set [3] was below 4.30; in [6] it was 5.40; in data set [8], 5.72. Also, the selectivity ratio in data set [7] was above 7.3; in data set [9], above 15.
`Fc1cccc(COc2ccc(Nc3ncnc4cc(C#Cc5ccc(C(F)(F)F)nc5)sc34)cc2Cl)c1`: the CC50 in data set [1] is above 5 µM; in data set [4], above 50 µM. Besides, in data set [2], the Activity worked out at 31%. In addition, the negative-log EC50 (pEC50) in data set [3] was below 4.30; in data set [6], below 5.52; in data set [8], below 5.44.
For `CCOC(=O)CN(C)CC#Cc1ccc2ncnc(Nc3ccc(OCc4cccc(F)c4)c(Cl)c3)c2c1`, the CC50 in data set [1] is above 28 µM; in data set [4], above 50 µM. The compound also returned an Activity in [2] of 23%. Further, the pEC50 in [3] is 5.10; in data set [6] it was below 4.82; in data set [8], below 4.82. Also, in data set [5], the selectivity ratio is above 6.3.
Take `Fc1cccc(COc2ccc(Nc3ncnc4ccc(C#CCN5CCOCC5)cc34)cc2Cl)c1`: the CC50 is above 30 µM in data set [1] and 33 µM in [4]. The Activity in data set [2] turned out to be 27%. Further, the pEC50 in [3] was 6.10; in data set [6] it was 5.26; in data set [8], 5.23. The selectivity ratio is 41 in data set [5], above 5.5 in data set [7] and above 5.1 in data set [9].
Regarding `CC(C)CC#Cc1cc2ncnc(Nc3ccc(OCc4cccc(F)c4)c(Cl)c3)c2s1`, the CC50 is above 32 µM in data set [1] and above 50 µM in data set [4]. In addition, in [2], the Activity is 11%. In addition, the figures for the pEC50 in data set [3], in data set [6] and in data set [8] were below 4.30, below 4.82 and below 4.82, respectively.
For `Fc1cccc(COc2ccc(Nc3ncnc4ccc(-c5cccc(N6CCOCC6)c5)cc34)cc2Cl)c1`, the CC50 in data set [1] was above 35 µM.
As for `CCCN(CC#Cc1cc2ncnc(Nc3ccc(OCc4cccc(F)c4)c(Cl)c3)c2s1)CCC`, the figures for the CC50 in data set [1] and in data set [4] were 26.5 µM and above 50 µM, respectively. This compound yielded an Activity in data set [2] of 1%. Moreover, the pEC50 in data set [3] was below 4.30; in data set [6], 5.22; in data set [8], below 4.82. Also, in [7], the selectivity ratio was 4.5.
Take `CN(C)CC#Cc1cc2ncnc(Nc3ccc(OCc4cccc(F)c4)c(Cl)c3)c2s1`: the figures for the CC50 in data set [1] and in [4] were above 32 µM and above 50 µM, respectively. The same compound gave an Activity in data set [2] of 52%. For the same compound, the values for the negative-log EC50 (pEC50) in data set [3], in data set [6] and in [8] were 5.09, 5.60 and below 4.82, respectively. In addition, the selectivity ratio in data set [5] was above 6; in data set [7], above 13.
Consider `Fc1cccc(COc2ccc(Nc3ncnc4cc(C#Cc5ncccc5F)sc34)cc2Cl)c1`, for which the values for the CC50 in data set [1] and in data set [4] were 30 µM and 47 µM, respectively. The compound also registered an Activity in data set [2] of 19%. In addition, the negative logarithm of the EC50 (pEC50) was 4.72 in data set [3], below 4.82 in data set [6] and 5.96 in [8]. Besides, the selectivity ratio in data set [5] worked out at 2.5; in data set [9], 27.
Regarding `Fc1cccc(COc2ccc(Nc3ncnc4ccc(C#CC5CCCC5)cc34)cc2Cl)c1`, the figures for the CC50 in data set [1] and in [4] were above 3 µM and above 50 µM, respectively. In data set [2], this compound showed an Activity of 2%. The pEC50 is 5.70 in [3], below 5.70 in [6] and below 4.82 in [8]. Also, in data set [5], the selectivity ratio is above 25.
In the case of `CC(C)(C)CC#Cc1cc2ncnc(Nc3ccc(OCc4cccc(F)c4)c(Cl)c3)c2s1`, the CC50 in [1] was 29.3 µM; in [4], above 50 µM. Also, in [2], the Activity is recorded as 31%. For the same compound, the figures for the negative-log EC50 (pEC50) in [3], in [6] and in [8] were below 4.30, below 4.82 and below 4.82, respectively.
With `CCN(CC)CCCC(C)Nc1ccnc2cc(Cl)ccc12` (stereo not drawn) [CHLOROQUINE], the pEC50 in [8] was 8.05.

Broadly, the pEC50 is the negative decadic logarithm of the EC50, by convention in mol/L. Low values mean a high EC50, high ones a low EC50.
